# Reference: ChEMBL document CHEMBL5058577, “EUbOPEN Chemogenomics Library 2 (Multiplex)” (2022)
# Tested on: Fibroblast
# Assay: Multiplex assay against human fibroblast
# Assay type: toxicity, cell-based
# In short: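 Compound was added to live cells that had been stained at seeding with Hoechst33342, BioTracker Green Microtubule Cytoskeleton Dye, MitoTracker Red and Annexin V Alexa Fluor 680, and imaging followed on a CQ1 microscope at 37°C and 5% CO2. CellPathfinder machine-learning gating divided cells into Hoechst high-intensity objects or normal cells, normal cells into healthy, pyknosed or fragmented nuclei, and pyknosed cells into mitotic or apoptotic. Tubulin, mitochondrial-mass and membrane-permeability phenotypes are per cents of healthy-nucleus cells.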
# [1] = 12 h, 1 µM, compound concentration 1 uM, replicate 1
# [2] = 12 h, 1 µM, compound concentration 1 uM, replicate 2
# [3] = 12 h, 10 µM, compound concentration 10 uM, replicate 1
# [4] = 12 h, 10 µM, compound concentration 10 uM, replicate 2
# [5] = 24 h, 1 µM, compound concentration 1 uM, replicate 1
# [6] = 24 h, 1 µM, compound concentration 1 uM, replicate 2
# [7] = 24 h, 10 µM, compound concentration 10 uM, replicate 1
# [8] = 24 h, 10 µM, compound concentration 10 uM, replicate 2
# [9] = 48 h, 1 µM, compound concentration 1 uM, replicate 1
# [10] = 48 h, 1 µM, compound concentration 1 uM, replicate 2
# [11] = 48 h, 10 µM, compound concentration 10 uM, replicate 1
# [12] = 48 h, 10 µM, compound concentration 10 uM, replicate 2
compound,measurement,setting,value
CN[C@@H](C)C(=O)N[C@H](C(=O)N1CCC[C@H]1C(=O)Nc1snnc1-c1ccccc1)C1CCCCC1 [GDC-0152],Population Apoptotic (%),[1],70%
same,Population Fragmented Nuclei (%),[1],14%
same,Population Healthy Nuclei (%),[1],68%
same,Population Hoechst High Intensity Objects (%),[1],4%
same,Population Membrane Permeable-Phenotype (%),[1],1%
same,Population Mitochondria Different-Phenotype (%),[1],6%
same,Population Mitotic Cells (%),[1],30%
same,Population Normal (%),[1],95%
same,Population Pyknosed Nuclei (%),[1],16%
same,Population Tubulin-Different-Phenotype (%),[1],38%
same,Total Cell Count,[1],127
same,Population Apoptotic (%),[2],33%
same,Population Fragmented Nuclei (%),[2],16%
same,Population Healthy Nuclei (%),[2],56%
same,Population Hoechst High Intensity Objects (%),[2],6%
same,Population Membrane Permeable-Phenotype (%),[2],6%
same,Population Mitochondria Different-Phenotype (%),[2],9%
same,Population Mitotic Cells (%),[2],66%
same,Population Normal (%),[2],93%
same,Population Pyknosed Nuclei (%),[2],26%
same,Population Tubulin-Different-Phenotype (%),[2],62%
same,Total Cell Count,[2],121
same,Population Apoptotic (%),[3],38%
same,Population Fragmented Nuclei (%),[3],17%
same,Population Healthy Nuclei (%),[3],59%
same,Population Hoechst High Intensity Objects (%),[3],6%
same,Population Membrane Permeable-Phenotype (%),[3],0%
same,Population Mitochondria Different-Phenotype (%),[3],13%
same,Population Mitotic Cells (%),[3],61%
same,Population Normal (%),[3],93%
same,Population Pyknosed Nuclei (%),[3],22%
same,Population Tubulin-Different-Phenotype (%),[3],80%
same,Total Cell Count,[3],144
same,Population Apoptotic (%),[4],24%
same,Population Fragmented Nuclei (%),[4],26%
same,Population Healthy Nuclei (%),[4],34%
same,Population Hoechst High Intensity Objects (%),[4],10%
same,Population Mitochondria Different-Phenotype (%),[4],10%
same,Population Mitotic Cells (%),[4],75%
same,Population Normal (%),[4],90%
same,Population Pyknosed Nuclei (%),[4],39%
same,Population Tubulin-Different-Phenotype (%),[4],65%
same,Total Cell Count,[4],150
same,Population Apoptotic (%),[5],60%
same,Population Fragmented Nuclei (%),[5],20%
same,Population Healthy Nuclei (%),[5],63%
same,Population Hoechst High Intensity Objects (%),[5],2%
same,Population Membrane Permeable-Phenotype (%),[5],1%
same,Population Mitochondria Different-Phenotype (%),[5],1%
same,Population Mitotic Cells (%),[5],40%
same,Population Normal (%),[5],97%
same,Population Pyknosed Nuclei (%),[5],16%
same,Population Tubulin-Different-Phenotype (%),[5],30%
same,Total Cell Count,[5],123
same,Population Apoptotic (%),[6],37%
same,Population Fragmented Nuclei (%),[6],22%
same,Population Healthy Nuclei (%),[6],55%
same,Population Hoechst High Intensity Objects (%),[6],9%
same,Population Membrane Permeable-Phenotype (%),[6],2%
same,Population Mitochondria Different-Phenotype (%),[6],11%
same,Population Mitotic Cells (%),[6],62%
same,Population Normal (%),[6],90%
same,Population Pyknosed Nuclei (%),[6],22%
same,Population Tubulin-Different-Phenotype (%),[6],61%
same,Total Cell Count,[6],133
same,Population Apoptotic (%),[7],67%
same,Population Fragmented Nuclei (%),[7],14%
same,Population Healthy Nuclei (%),[7],58%
same,Population Hoechst High Intensity Objects (%),[7],5%
same,Population Membrane Permeable-Phenotype (%),[7],0%
same,Population Mitochondria Different-Phenotype (%),[7],21%
same,Population Mitotic Cells (%),[7],32%
same,Population Normal (%),[7],94%
same,Population Pyknosed Nuclei (%),[7],26%
same,Population Tubulin-Different-Phenotype (%),[7],83%
same,Total Cell Count,[7],135
same,Population Apoptotic (%),[8],41%
same,Population Fragmented Nuclei (%),[8],33%
same,Population Healthy Nuclei (%),[8],34%
same,Population Hoechst High Intensity Objects (%),[8],8%
same,Population Membrane Permeable-Phenotype (%),[8],16%
same,Population Mitochondria Different-Phenotype (%),[8],22%
same,Population Mitotic Cells (%),[8],58%
same,Population Normal (%),[8],91%
same,Population Pyknosed Nuclei (%),[8],31%
same,Population Tubulin-Different-Phenotype (%),[8],68%
same,Total Cell Count,[8],157
same,Population Apoptotic (%),[9],47%
same,Population Fragmented Nuclei (%),[9],23%
same,Population Healthy Nuclei (%),[9],60%
same,Population Hoechst High Intensity Objects (%),[9],1%
same,Population Membrane Permeable-Phenotype (%),[9],0%
same,Population Mitochondria Different-Phenotype (%),[9],1%
same,Population Mitotic Cells (%),[9],52%
same,Population Normal (%),[9],98%
same,Population Pyknosed Nuclei (%),[9],16%
same,Population Tubulin-Different-Phenotype (%),[9],48%
same,Total Cell Count,[9],132
same,Population Apoptotic (%),[10],57%
same,Population Fragmented Nuclei (%),[10],38%
same,Population Healthy Nuclei (%),[10],44%
same,Population Hoechst High Intensity Objects (%),[10],5%
same,Population Membrane Permeable-Phenotype (%),[10],2%
same,Population Mitochondria Different-Phenotype (%),[10],14%
same,Population Mitotic Cells (%),[10],42%
same,Population Normal (%),[10],94%
same,Population Pyknosed Nuclei (%),[10],17%
same,Population Tubulin-Different-Phenotype (%),[10],67%
same,Total Cell Count,[10],159
same,Population Apoptotic (%),[11],76%
same,Population Fragmented Nuclei (%),[11],23%
same,Population Healthy Nuclei (%),[11],45%
same,Population Hoechst High Intensity Objects (%),[11],6%
same,Population Membrane Permeable-Phenotype (%),[11],0%
same,Population Mitochondria Different-Phenotype (%),[11],22%
same,Population Mitotic Cells (%),[11],23%
same,Population Normal (%),[11],93%
same,Population Pyknosed Nuclei (%),[11],31%
same,Population Tubulin-Different-Phenotype (%),[11],81%
same,Total Cell Count,[11],145
same,Population Apoptotic (%),[12],44%
same,Population Fragmented Nuclei (%),[12],39%
same,Population Healthy Nuclei (%),[12],42%
same,Population Membrane Permeable-Phenotype (%),[12],19%
same,Population Mitochondria Different-Phenotype (%),[12],17%
same,Population Mitotic Cells (%),[12],55%
same,Population Pyknosed Nuclei (%),[12],18%
same,Population Tubulin-Different-Phenotype (%),[12],88%
same,Total Cell Count,[12],159
